Measurements published in ChEMBL document CHEMBL1158383, “Synthesis and blood glucose lowering effect of novel pyridazinone substituted benzenesulfonylurea derivatives” (2009).

Key:
Rattus norvegicus [1] = assay: Antidiabetic activity in streptozotocin-induced NIDDM Wistar albino rat model assessed as inhibition of rise of blood glucose level at 20 mg/kg, po administered 15 mins prior to glucose challenge measured after 90 mins of glucose loading by glucose oxidase-peroxidase colorimetric method; format: functional
Outline: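 n2-STZ model: STZ 100 mg/kg in fresh 0.1 M citrate pH 4.5 given i.p. to 2-day-old pups (6–8 g), weaned for 4 weeks. Diabetic rats had fasting glucose >140 mg/dl and >200 mg/dl 2 h after oral glucose. Overnight-fasted groups of six got a 1% CMC suspension p.o. 15 min before glucose 2 g/kg p.o. GOD-POD at 505 nm before and at 90 min; reduction set against the control rise.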

Rattus norvegicus [2] = assay: Antidiabetic activity in normal Wistar albino rat assessed as inhibition of rise of blood glucose level at 20 mg/kg, po administered 15 mins prior to glucose challenge measured after 90 mins of glucose loading by glucose oxidase-peroxidase colorimetric method; format: functional
Outline: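 Wistar albino rats of either sex (160–200 g), fasted overnight, in groups of six. Dosed p.o. at 10 ml/kg, suspended in 1% CMC in distilled water; vehicle controls. Glucose 2 g/kg p.o. given 15 min after dosing. Retro-orbital blood taken just before and 90 min after glucose; glucose read by GOD-POD quinoneimine at 505 nm. Percent reduction taken against the control rise, set as 100%.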

Compound	inhibition in vivo at 20 mg/kg (Rattus norvegicus [1]) [%]	inhibition in vivo at 20 mg/kg (Rattus norvegicus [2]) [%]
CCCNC(=O)NS(=O)(=O)c1ccc(-n2nc(-c3ccc(C)cc3)ccc2=O)cc1	109	80.5
Cc1ccc(-c2ccc(=O)n(-c3ccc(S(=O)(=O)NC(=O)NC4CCCCC4)cc3)n2)cc1	110	79.9
CCCCNC(=O)NS(=O)(=O)c1ccc(-n2nc(-c3ccccc3)ccc2=O)cc1	111	67.4
O=C(NC1CCCCC1)NS(=O)(=O)c1ccc(-n2nc(-c3ccc(Cl)cc3)ccc2=O)cc1	114	59
CCCNC(=O)NS(=O)(=O)c1ccc(-n2nc(-c3ccc(Cl)cc3)ccc2=O)cc1	122	74.3
O=C(NCc1ccccc1)NS(=O)(=O)c1ccc(-n2nc(-c3ccc(Cl)cc3)ccc2=O)cc1	111	61.6
CCCCNC(=O)NS(=O)(=O)c1ccc(-n2nc(-c3ccc(OC)cc3)ccc2=O)cc1	25.6	43.7
CCCCNC(=O)NS(=O)(=O)c1ccc(-n2nc(-c3ccc(C)cc3)ccc2=O)cc1	109	86.6
O=C(NC1CCCCC1)NS(=O)(=O)c1ccc(-n2nc(-c3ccccc3)ccc2=O)cc1	86.2	52.1
CCCCNC(=O)NS(=O)(=O)c1ccc(-n2nc(-c3ccc(Cl)cc3)ccc2=O)cc1	100	66
Cc1cc(-c2ccc(=O)n(-c3ccc(S(=O)(=O)NC(=O)NC4CCCCC4)cc3)n2)ccc1Cl	55.2	62.1
Cc1ccc(-c2ccc(=O)n(-c3ccc(S(=O)(=O)NC(=O)NCc4ccccc4)cc3)n2)cc1	119	64.9
CCCNC(=O)NS(=O)(=O)c1ccc(-n2nc(-c3ccccc3)ccc2=O)cc1	125	77.2
Cc1ccc(S(=O)(=O)NC(=O)NN2CC3CCCC3C2)cc1 (stereo not drawn) [GLICLAZIDE]	107	135
